Measurements taken from ChEMBL document CHEMBL4184291, “Discovery of N-arylpyrroles as agonists of GPR120 for the treatment of type II diabetes” (Bioorg Med Chem Lett, 2018).

Columns and labels:
Cytochrome P450 2D6 = Cytochrome P450 2D6 (Homo sapiens, UniProt P10635); assay: Inhibition of CYP2D6 (unknown origin); format: ADME
[1] = Half life in human liver microsomes; format: ADME, microsome
[2] = Half life in mouse liver microsomes; format: ADME, microsome
[3] = Protein binding in human plasma; format: ADME, cell-free; conditions: read-out: PPB (converted)
[4] = Clearance in mouse at 1.15 mg/kg, iv by LC-MS/MS analysis; format: ADME, organism-based; conditions: in vivo
[5] = Half life in mouse at 14.6 mg/kg, po by LC-MS/MS analysis; format: ADME, organism-based; conditions: in vivo
[6] = Cmax in mouse at 14.6 mg/kg, po by LC-MS/MS analysis; format: ADME, organism-based; parameters: dose 14.6 mg/kg, route oral; conditions: in vivo
[7] = Half life in rat at 2 mg/kg, iv by LC-MS/MS analysis; format: ADME, organism-based; conditions: in vivo
[8] = AUClast in rat at 10 mg/kg, po by LC-MS/MS analysis; format: ADME, organism-based; parameters: dose 10 mg/kg, time 0 - last, route oral; conditions: in vivo
[9] = Oral bioavailability in rat at 10 mg/kg by LC-MS/MS analysis; format: ADME, organism-based; conditions: in vivo
[10] = Half life in dog at 1 mg/kg, iv by LC-MS/MS analysis; format: ADME, organism-based, Canis lupus familiaris; conditions: in vivo
[11] = Cmax in dog at 5 mg/kg, po by LC-MS/MS analysis; format: ADME, organism-based, Canis lupus familiaris; parameters: dose 5 mg/kg, route oral; conditions: in vivo
[12] = Oral bioavailability in dog at 5 mg/kg by LC-MS/MS analysis; format: ADME, organism-based, Canis lupus familiaris; conditions: in vivo
[13] = target: T1, Free fatty acid receptor 4 (Mus musculus, UniProt Q7TMA4); assay: Agonist activity at recombinant mouse GPR120 expressed in HEK293 cells; format: functional, cell-based
T1 sequence (Q7TMA4 whole entry): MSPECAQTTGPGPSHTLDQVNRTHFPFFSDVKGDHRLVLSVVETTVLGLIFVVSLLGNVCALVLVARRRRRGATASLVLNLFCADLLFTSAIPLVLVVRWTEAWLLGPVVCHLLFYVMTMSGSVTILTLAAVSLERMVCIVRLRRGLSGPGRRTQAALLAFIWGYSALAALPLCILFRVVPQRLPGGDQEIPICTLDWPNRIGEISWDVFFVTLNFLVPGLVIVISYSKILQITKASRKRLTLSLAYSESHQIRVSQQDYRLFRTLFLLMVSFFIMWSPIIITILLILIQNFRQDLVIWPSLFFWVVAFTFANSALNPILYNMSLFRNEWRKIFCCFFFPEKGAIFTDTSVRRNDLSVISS

[14] = target: T2, Free fatty acid receptor 4 (Homo sapiens, UniProt Q5NUL3); assay: Agonist activity at GPR120 in human HT-29 cells assessed as intracellular calcium flux; format: functional, cell-based
T2 sequence (Q5NUL3 whole entry): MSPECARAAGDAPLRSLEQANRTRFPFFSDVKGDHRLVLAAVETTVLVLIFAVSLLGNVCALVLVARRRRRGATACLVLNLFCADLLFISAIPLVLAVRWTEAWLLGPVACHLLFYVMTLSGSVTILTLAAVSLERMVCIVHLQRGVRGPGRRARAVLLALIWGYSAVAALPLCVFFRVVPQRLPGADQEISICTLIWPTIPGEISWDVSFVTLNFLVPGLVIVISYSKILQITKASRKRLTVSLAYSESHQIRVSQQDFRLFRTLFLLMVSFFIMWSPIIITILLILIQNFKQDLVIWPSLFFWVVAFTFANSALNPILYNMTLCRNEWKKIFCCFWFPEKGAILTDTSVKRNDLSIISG
Outline: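 Calcium-flux EC50 measured in HT-29 cells, a low-expressing line with endogenous GPR120.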

[15] = target: Free fatty acid receptor 1 (Mus musculus, UniProt Q76JU9); assay: Agonist activity at mouse GPR40; format: functional
Free fatty acid receptor 1, sequence (Q76JU9 whole entry): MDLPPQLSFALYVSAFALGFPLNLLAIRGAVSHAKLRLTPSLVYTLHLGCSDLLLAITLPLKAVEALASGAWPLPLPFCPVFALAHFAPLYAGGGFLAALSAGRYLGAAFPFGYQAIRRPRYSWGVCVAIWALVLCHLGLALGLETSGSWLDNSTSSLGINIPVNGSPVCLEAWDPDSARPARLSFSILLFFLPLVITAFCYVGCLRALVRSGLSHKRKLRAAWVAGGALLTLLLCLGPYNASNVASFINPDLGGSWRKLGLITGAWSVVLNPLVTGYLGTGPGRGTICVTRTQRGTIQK

Mus musculus [16] = species on record: Mus musculus; assay: Selectivity ratio of EC50 for mouse GPR40 to EC50 for recombinant mouse GPR120 expressed in HEK293 cells; format: cell-based
[17] = target: 5-hydroxytryptamine receptor 5A (Homo sapiens) (UniProt P47898); assay: Displacement of […] from recombinant human 5-HT5A at 10 uM after 60 mins by scintillation counting method relative to control
5-hydroxytryptamine receptor 5A (Homo sapiens), sequence (P47898 whole entry): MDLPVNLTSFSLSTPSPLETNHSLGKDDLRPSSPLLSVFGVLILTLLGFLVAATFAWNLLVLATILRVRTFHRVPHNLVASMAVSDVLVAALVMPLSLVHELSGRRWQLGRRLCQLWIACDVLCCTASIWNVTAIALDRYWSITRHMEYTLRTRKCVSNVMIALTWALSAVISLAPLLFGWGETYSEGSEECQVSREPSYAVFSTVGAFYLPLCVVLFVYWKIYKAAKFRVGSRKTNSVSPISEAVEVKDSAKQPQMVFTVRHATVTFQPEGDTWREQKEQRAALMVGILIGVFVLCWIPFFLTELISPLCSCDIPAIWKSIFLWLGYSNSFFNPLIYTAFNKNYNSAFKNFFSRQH

[18] = target: Sodium-dependent noradrenaline transporter (Homo sapiens) (UniProt P23975); assay: Displacement of [3H]nisoxetine from recombinant human norepinephrine transporter at 10 uM after 120 mins by scintillation counting method relative to control
Sodium-dependent noradrenaline transporter (Homo sapiens), sequence (P23975 whole entry): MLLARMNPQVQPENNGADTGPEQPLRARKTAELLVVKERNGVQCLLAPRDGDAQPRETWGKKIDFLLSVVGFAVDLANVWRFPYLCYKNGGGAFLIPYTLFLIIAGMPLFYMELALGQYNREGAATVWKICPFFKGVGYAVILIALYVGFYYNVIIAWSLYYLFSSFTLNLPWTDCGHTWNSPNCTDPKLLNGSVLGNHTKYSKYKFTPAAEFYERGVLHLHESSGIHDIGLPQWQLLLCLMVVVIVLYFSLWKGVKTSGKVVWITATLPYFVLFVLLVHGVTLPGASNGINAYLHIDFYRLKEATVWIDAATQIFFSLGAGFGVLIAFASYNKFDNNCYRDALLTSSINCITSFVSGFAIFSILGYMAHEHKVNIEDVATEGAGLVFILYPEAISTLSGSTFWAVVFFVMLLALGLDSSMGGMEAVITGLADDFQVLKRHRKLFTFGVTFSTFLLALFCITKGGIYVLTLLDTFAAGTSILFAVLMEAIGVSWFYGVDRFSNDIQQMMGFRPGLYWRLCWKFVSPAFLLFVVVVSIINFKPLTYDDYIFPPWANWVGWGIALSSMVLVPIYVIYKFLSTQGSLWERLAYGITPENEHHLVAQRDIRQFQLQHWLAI

Cavia porcellus [19] = assay: Cardiotoxicity in guinea pig assessed as effect on body temperature at 22.4 mg/kg; format: toxicity, organism-based; conditions: in vivo
Cavia porcellus [20] = assay: Cardiotoxicity in guinea pig assessed as decrease in mean arterial blood pressure at 22.4 mg/kg; format: toxicity, organism-based; parameters: scale not given: the % may be the effect or the level left; conditions: in vivo
[21] = Cmax in guinea pig at 22.4 mg/kg; format: ADME, organism-based, Cavia porcellus; parameters: dose 22.4 mg/kg; conditions: in vivo
Mus musculus [22] = assay: Antidiabetic activity in po dosed diet-induced obese C57Bl/6 mouse model assessed as decrease in plasma glucose AUC administered 30 mins prior to glucose challenge measured up to 90 mins post dose by OGTT; format: functional, organism-based
Outline: (§1)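 Diet-induced obese mice dosed orally at 0.1–3.0 mg/kg 30 min before an oral glucose load (time 0). Glucose followed from 30 min pre-glucose to 90 min post-glucose. Saxagliptin 1 mg/kg was the positive control.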

Mus musculus [23] = assay: Antidiabetic activity in diet-induced obese C57Bl/6 mouse model assessed as change in plasma glucose AUC at 1 mg/kg, po administered 30 mins prior to glucose challenge measured up to 90 mins post dose by OGTT; format: functional; outline: as §1
Mus musculus [24] = assay: Antidiabetic activity in diet-induced obese C57Bl/6 mouse model assessed as change in plasma glucose AUC at 3 mg/kg, po administered 30 mins prior to glucose challenge measured up to 90 mins post dose by OGTT; format: functional; outline: as §1
Mus musculus [25] = assay: Antiobesity activity in diet-induced obesity C57Bl6/J mouse model assessed as basal glucose level in plasma at 10 mg/kg qd for 15 days measured on day 15 post 6 hrs fasting (reference value: 187 +/- 24 mg/dL); format: functional
Mus musculus [26] = assay: Antiobesity activity in diet-induced obesity C57Bl6/J mouse model assessed as final glucose level in plasma at 10 mg/kg bid for 15 days measured on day 15 post 6 hrs fasting (reference value: 184 +/- 30 mg/dL); format: functional
Mus musculus [27] = assay: Antiobesity activity in diet-induced obesity C57Bl6/J mouse model assessed as reduction in body weight at 30 mg/kg qd for 15 days measured on day 15 post 6 hrs fasting relative to control; format: functional; parameters: scale not given: the % may be the effect or the level left
Mus musculus [28] = assay: Antiobesity activity in diet-induced obesity C57Bl6/J mouse model assessed as basal insulin level in plasma at 10 mg/kg qd for 15 days measured on day 15 post 6 hrs fasting (reference value: 16959 +/- 4943 pg/ml); format: functional
Mus musculus [29] = assay: Antiobesity activity in diet-induced obesity C57Bl6/J mouse model assessed as final insulin level in plasma at 10 mg/kg qd for 15 days measured on day 15 post 6 hrs fasting (reference value: 7304 +/- 2967 pg/ml); format: functional
Mus musculus [30] = assay: Antiobesity activity in diet-induced obesity C57Bl6/J mouse model assessed as final insulin level in plasma at 10 mg/kg bid for 15 days measured on day 15 post 6 hrs fasting (reference value: 7304 +/- 2967 pg/ml); format: functional
[31] = Plasma concentration in mouse at 3 mg/kg; format: ADME, organism-based; conditions: in vivo
Outline: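 Plasma exposure for a 3 mg/kg oral dose in mice was predicted from the mouse PK study, not measured directly. It was expressed as ng/mL and converted to µM.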

Cytochrome P450 2D6, sequence (P10635 whole entry): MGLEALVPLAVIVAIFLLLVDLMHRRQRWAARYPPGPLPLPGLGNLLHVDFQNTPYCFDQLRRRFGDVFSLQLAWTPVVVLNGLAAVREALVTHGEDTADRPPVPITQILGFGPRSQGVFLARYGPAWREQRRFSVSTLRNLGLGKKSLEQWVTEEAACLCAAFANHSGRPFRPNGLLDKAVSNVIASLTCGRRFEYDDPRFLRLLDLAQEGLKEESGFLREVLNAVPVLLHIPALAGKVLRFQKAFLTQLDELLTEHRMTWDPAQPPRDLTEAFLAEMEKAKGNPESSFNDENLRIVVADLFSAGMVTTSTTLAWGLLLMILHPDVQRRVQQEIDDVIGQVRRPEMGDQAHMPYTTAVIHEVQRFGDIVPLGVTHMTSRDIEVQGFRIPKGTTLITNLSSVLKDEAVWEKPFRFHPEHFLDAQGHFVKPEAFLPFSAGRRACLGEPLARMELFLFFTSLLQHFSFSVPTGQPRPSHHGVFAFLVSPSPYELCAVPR

INH (Cytochrome P450 2D6): > 10 µM
half-life [1]: 0.85 h
half-life [2]: 2.58 h
fraction unbound [3]: 0.0008
clearance [4]: 0.294 L/h/kg
half-life [5]: 3.45 h
Cmax [6]: 18.7 µg/mL
half-life [7]: 1.64 h
AUC(0-t) [8]: 60.9 µg·h/mL
bioavailability [9]: 116%
half-life [10]: 4.72 h
Cmax [11]: 8.92 µg/mL
bioavailability [12]: 145%
EC50 [13]: 0.193 µM
EC50 [14]: 0.137 µM
EC50 [15]: 3.52 µM
inhibition [17]: 58%
inhibition [18]: 51%
Cmax [21]: 105 µg/mL
concentration [31]: 8.64 µM
Compound: O=C(O)CCc1cc(F)c(OCc2c(C(F)(F)F)ccn2-c2ccc(Cl)cc2)c(F)c1
Ratio EC50 (Mus musculus [16]): 18
Activity (Cavia porcellus [19]): Non-Toxic
Activity (Cavia porcellus [20]): 10%
Activity (Mus musculus [22]): Dose-dependent effect
Activity (Mus musculus [23]): -54%
Activity (Mus musculus [24]): -83%
Activity (Mus musculus [25]): 202 mg/dL
Activity (Mus musculus [26]): 170 mg/dL
Activity (Mus musculus [27]): 4.6%
Activity (Mus musculus [28]): 17395 pg/mL
Activity (Mus musculus [29]): 7756 pg/mL
Activity (Mus musculus [30]): 6225 pg/mL
